Data on ten molecules can be found in ChEMBL document CHEMBL2146379, “Antimetastatic effect of sulfamate carbonic anhydrase IX inhibitors in breast carcinoma xenografts” (J Med Chem, 2012).

Series [1] has as its system MDA-MB-231. The series is described as follows: Antimetastatic activity against EGFP tagged human MDA-MB-231 cells expressing CA9 assessed as inhibition of cell migration under anoxic condition after 24 hrs by scratch-wound assay. The format is functional, cell-based. Summed up:
(§1)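 Scratch-wound migration in confluent monolayers of RPMI 1640/10% FCS/2 mM glutamine-grown cells (eGFP-tagged MDA-MB-231, WRO, FTC-133; untagged RT112, HCT116). Incubation 24 h in normoxia or anoxia with DMSO or inhibitor at increasing concentrations (3.3, 10, 33 μM tested). Wound closure imaged by fluorescence. n = 3 per concentration per cell line; mean ± SEM, Student's t test.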

Series [2] deals with MDA-MB-231. The series is described as follows: Antimetastatic activity against EGFP tagged human MDA-MB-231 cells expressing CA9 assessed as inhibition of cell migration under normoxic condition after 24 hrs by scratch-wound assay. The format is functional, cell-based. A digest of the protocol: as §1
The next series concerns the target Carbonic anhydrase 9 (Homo sapiens, UniProt Q16790). The series is described as follows: Inhibition of human recombinant transmembrane CA9 preincubated for 15 mins by stopped-flow CO2 hydration method. A digest of the protocol:
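Stopped-flow CO₂ hydration with in-house recombinant human CA, CO₂ 1.7−17 mM. Inhibitor diluted in water from 0.1 mM stock down to 0.01 nM, preincubated with enzyme 15 min at room temperature. Initial velocity from ≥6 traces of the first 5−10% of reaction, uncatalyzed rate subtracted.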

Series [3] deals with MDA-MB-231. Nature of the series: Antimetastatic activity against EGFP tagged human MDA-MB-231 cells expressing CA9 assessed as inhibition of cell migration under anoxic condition at 10 uM after 24 hrs by scratch-wound assay. Particulars: MDA-MB-231, 24 h. It counts as functional. A digest of the protocol:
as §1

Series [4] deals with MDA-MB-231. Nature of the series: Antimetastatic activity against EGFP tagged human MDA-MB-231 cells expressing CA9 assessed as inhibition of cell migration under anoxic condition at 3.3 uM after 24 hrs by scratch-wound assay. The format is functional. As to conditions: MDA-MB-231, 24 h. A digest of the protocol:
as §1

Series [5] relates to MDA-MB-231. Nature of the series: Antimetastatic activity against EGFP tagged human MDA-MB-231 cells expressing CA9 assessed as inhibition of cell spreading under normoxic condition at 33 uM after 60 mins by phalloidin staining. The format is functional, cell-based.
Series [6] deals with HCT-116. The series is described as follows: Antimetastatic activity against human HCT116 cells assessed as stimulation of cell migration under anoxic condition at 33 uM after 24 hrs by scratch-wound assay. It counts as functional. Summed up: as §1
Series [7] has as its system MDA-MB-231. Nature of the series: Antitumor activity against EGFP tagged human MDA-MB-231 cells expressing CA9 xenografted in nu/nu CBA mouse assessed as tumor growth inhibition at 10 mg/kg, ip administered 5 days on 2 days off. The arrangement: dose 10 mg/kg. The format is functional, organism-based. A digest of the protocol:
(§2)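 Female nu/nu CBA mice, 10−12 weeks old, 8 per group, injected orthotopically into the fourth inguinal nipple with eGFP-MDA-MB-231 cells (5 × 10⁷ cells/mL in 1:1 serum-free RPMI/Matrigel). From 150 mm³ tumors, dosed 10 mg/kg ip daily (saline, 4% DMSO), 5 days on/2 off. Callipers 3×/week; health checked daily; body weight tracked. Culled at 1000 mm³; lung metastasis by ex vivo clonogenic assay.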

Series [8] deals with Mus musculus. The series is described as follows: Toxicity in nu/nu CBA mouse xenografted with EGFP tagged human MDA-MB-231 cells expressing CA9 assessed as signs of intolerance at 10 mg/kg, ip administered 5 days on 2 days off. Particulars: in vivo. Also on record: dose 10 mg/kg, route intraperitoneal. It counts as organism-based. Summed up: as §2
Series [9] concerns MDA-MB-231. Nature of the series: Cytotoxicity against EGFP tagged human MDA-MB-231 cells expressing CA9 at 100 uM. It counts as functional, cell-based.
The subject of series [10] is HCT-116. Nature of the series: Antimetastatic activity against human HCT116 cells xenografted in mouse assessed as inhibition of lung metastasis. The format is functional.
Series [11] deals with MDA-MB-231. Nature of the series: Antimetastatic activity against EGFP tagged human MDA-MB-231 cells expressing CA9 assessed as inhibition of cell migration under anoxic condition at 33 uM after 24 hrs by scratch-wound assay. The format is functional. As to conditions: MDA-MB-231, 24 h. Summed up: as §1
For series [12], the system named is MDA-MB-231. Nature of the series: Antimetastatic activity against EGFP tagged human MDA-MB-231 cells expressing CA9 xenografted in nu/nu CBA mouse tumor assessed as reduction in metastasic burden in lungs at 10 mg/kg, ip, administered 5 days on 2 days off measured on day 10 by clonogenic assay. It counts as functional, organism-based. Also on record: dose 10 mg/kg. A digest of the protocol: as §2

Series [13] in a line: Antimetastatic activity against EGFP tagged human WRO cells expressing CA9 assessed as inhibition of cell migration under anoxic condition at 100 uM after 24 hrs by scratch-wound assay. It counts as functional.
For a further series, the system named is FTC-133. The series is described as follows: Antimetastatic activity against EGFP tagged human FTC-133 cells expressing CA9 assessed as inhibition of cell migration under anoxic condition at 33 uM after 24 hrs by scratch-wound assay. The format is functional, cell-based. Summed up: as §1
In series [14] the test system is Mus musculus. The series is described as follows: Toxicity in nu/nu CBA mouse xenografted with EGFP tagged human MDA-MB-231 cells expressing CA9 assessed as change in body weight at 10 mg/kg, ip administered 5 days on 2 days off. The format is organism-based. Also on record: dose 10 mg/kg, route intraperitoneal. As to conditions: in vivo. Summed up: as §2
A further series has as its system RT-112. The series is described as follows: Antimetastatic activity against CA9 deficient human RT112 cells assessed as inhibition of cell migration under anoxic condition at 33 uM after 24 hrs by scratch-wound assay. It counts as functional, cell-based. A digest of the protocol:
as §1

For series [15], the system named is MDA-MB-231. The series is described as follows: Antimetastatic activity against EGFP tagged human MDA-MB-231 cells expressing CA9 assessed as inhibition of cell spreading under anoxic condition at 33 uM after 60 mins by phalloidin staining. It counts as functional, cell-based.

Calls of active or inactive are those of the source. The rule behind the calls is not given here.

As to `NS(=O)(=O)Oc1ccc(NC(=O)Nc2ccc([N+](=O)[O-])cc2)cc1`, the inhibition result in the series with MDA-MB-231 [1] and with MDA-MB-231 [2] was “Active” throughout.
Turning to `NS(=O)(=O)Oc1ccc(-[n+]2c(-c3ccccc3)cc(-c3ccccc3)cc2-c2ccccc2)cc1`, at Carbonic anhydrase 9, the Ki stood at 14 nM. Besides, in the series with MDA-MB-231 [1], the inhibition entry is “inactive”.
With `NS(=O)(=O)Oc1ccc(NC(=O)Nc2ccc(Cl)cc2)cc1`, the inhibition result in the series on MDA-MB-231 [1] and in the series with MDA-MB-231 [2] was “Active” in each case.
On to `NS(=O)(=O)Oc1ccc(NC(=S)Nc2ccc(-c3c4ccc(=O)cc-4oc4cc(O)ccc34)c(C(=O)O)c2)cc1`, for which the inhibition entry in the series on MDA-MB-231 [1] was “inactive”.
Regarding `COc1ccc(NC(=O)Nc2ccc(OS(N)(=O)=O)cc2)cc1`, the inhibition entry with MDA-MB-231 [1] is “inactive”.
For `CN(C)c1ccc(NC(=O)Nc2ccc(OS(N)(=O)=O)cc2)cc1`, on Carbonic anhydrase 9, the Ki was found to be 9 nM. In addition, in the series with MDA-MB-231 [1], the inhibition entry was “inactive”.
In the case of `Cc1cc(C)cc(NC(=O)Nc2ccc(OS(N)(=O)=O)cc2)c1`, in the series with MDA-MB-231 [3], the inhibition at 10 µM came out at 21%. For the same molecule, in the series on MDA-MB-231 [4], the inhibition at 3.3 µM came out at 5%. The inhibition entry with MDA-MB-231 [5], in the series with HCT-116 [10] and in the series on RT-112 was “inactive” each time. Also, the Activity is reported as 44% in the series with HCT-116 [6], “Non-toxic” with Mus musculus [8] and “Non-toxic” with Mus musculus [14]. Also, the “growth inhibition (GI)” value in the series on MDA-MB-231 [7] is “inactive”. Besides, the outcome in the series on MDA-MB-231 [9] and in the series with MDA-MB-231 [12] was Active. Besides, in the series with MDA-MB-231 [11], the inhibition at 33 µM amounted to 50%. Further, in series [13], the inhibition at 100 µM was found to be 41%. In addition, the inhibition entry in the series with FTC-133 and in the series on MDA-MB-231 [15] was “Active” throughout.
`NS(=O)(=O)Oc1ccc(NC(=O)Nc2ccc(F)cc2)cc1`: the inhibition result with MDA-MB-231 [1] and in the series with MDA-MB-231 [2] was “Active” each time.
Turning to `NS(=O)(=O)Oc1ccc(NC(=O)Nc2ccc(Oc3ccccc3)cc2)cc1`, the inhibition at 33 µM in the series on MDA-MB-231 [11] was 49%.
On the same count and under the same terms, the same measure for `NS(=O)(=O)Oc1ccc(NC(=O)Nc2c(F)c(F)c(F)c(F)c2F)cc1`: 32%.
